In ChEMBL document CHEMBL3046016, “Antifeedant and growth inhibitory effects of some neo-clerodane diterpenoids isolated from Clerodendron species (Verbenaceae) on Earias vitella and Spodoptera litura” (2003):

Columns and labels:
Format in all cases: functional
[1] = test system: Earias vittella; assay: Insecticidal activity against third-instar larval stage of Earias vitella assessed as larval mortality at 5 ug/cm3 administered through artificial diet containing Abelmoschus esculentus seed powder (reference value: 4%)
[2] = test system: Spodoptera litura; assay: Insecticidal activity against pupal stage of Spodoptera litura in compound-treated castor leaves assessed as pupal mortality at 5 ug/cm2 relative to control
[3] = test system: Spodoptera litura; assay: Insecticidal activity against pupal stage of Spodoptera litura in compound-treated castor leaves assessed as pupal duration time at 5 ug/cm2 (reference value: 9.2 +/- 0.74 days)
[4] = test system: Spodoptera litura; assay: Insecticidal activity against pupal stage of Spodoptera litura in compound-treated castor leaves assessed as pupal weight at 10 ug/cm2 (reference value: 302.4 +/- 5.9 mg)
[5] = test system: Spodoptera litura; assay: Insecticidal activity against pupal stage of Spodoptera litura in compound-treated castor leaves assessed as pupal duration time at 10 ug/cm2 (reference value: 9.2 +/- 0.74 days)
[6] = test system: Earias vittella; assay: Insecticidal activity against third-instar larval stage of Earias vitella assessed as total larval duration time at 10 ug/cm3 administered through artificial diet containing Abelmoschus esculentus seed powder (reference value: 8.2 +/- 0.48 days)
[7] = test system: Spodoptera litura; assay: Insecticidal activity against adult Spodoptera litura in compound-treated castor leaves assessed as adult deformity at 10 ug/cm2 relative to control
[8] = test system: Earias vittella; assay: Insecticidal activity against third-instar larval stage of Earias vitella assessed as total larval duration time at 5 ug/cm3 administered through artificial diet containing Abelmoschus esculentus seed powder (reference value: 8.2 +/- 0.48 days)
[9] = test system: Spodoptera litura; assay: Insecticidal activity against female adult Spodoptera litura in compound-treated castor leaves assessed as adult longevity time at 5 ug/cm2 (reference value: 10 +/- 0.63 days)
[10] = test system: Spodoptera litura; assay: Insecticidal activity against adult Spodoptera litura in compound-treated castor leaves assessed as adult emergence at 10 ug/cm2 relative to control
[11] = test system: Earias vittella; assay: Insecticidal activity against adult Earias vitella assessed as adult deformity at 10 ug/cm3 administered through artificial diet containing Abelmoschus esculentus seed powder (reference value: 4%)
[12] = test system: Earias vittella; assay: Insecticidal activity against pupal stage of Earias vitella assessed as pupal duration time at 5 ug/cm3 administered through artificial diet containing Abelmoschus esculentus seed powder (reference value: 6.4 +/- 0.21 days)
[13] = test system: Spodoptera litura; assay: Antifeedant activity against third-instar larval stage of Spodoptera litura in compound-treated castor leaves assessed as decrease in diet consumption at 10 ug/cm2 after 24 hr by no-choice leaf disk assay relative to acetone-treated control; set-up: scale not given: the % may be the effect or the level left
Method in brief: (§1)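 Larvae were reared on castor leaves at 25 ± 2 °C. In a no-choice test, compound in acetone was painted on the abaxial side of castor leaf disks and air-dried. Five freshly molted third-instar larvae, starved 4 h, were placed per Petri dish with wet cotton. There were five replicates. After 24 h, consumed leaf area was read on a leaf area meter. %AF = 100 − (treated/control)×100.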

[14] = test system: Spodoptera litura; assay: Insecticidal activity against adult Spodoptera litura in compound-treated castor leaves assessed as adult emergence at 5 ug/cm2 relative to control
[15] = test system: Spodoptera litura; assay: Insecticidal activity against adult Spodoptera litura in compound-treated castor leaves assessed as adult deformity at 5 ug/cm2 relative to control
[16] = test system: Earias vittella; assay: Insecticidal activity against third-instar larval stage of Earias vitella assessed as larval mortality at 10 ug/cm3 administered through artificial diet containing Abelmoschus esculentus seed powder (reference value: 4%)
[17] = test system: Earias vittella; assay: Insecticidal activity against female adult Earias vitella assessed as adult longevity time at 5 ug/cm3 administered through artificial diet containing Abelmoschus esculentus seed powder (reference value: 8.6 +/- 0.48 days)
[18] = test system: Earias vittella; assay: Insecticidal activity against pupal stage of Earias vitella assessed as pupal mortality at 5 ug/cm3 administered through artificial diet containing Abelmoschus esculentus seed powder (reference value: 8%)
[19] = test system: Spodoptera litura; assay: Insecticidal activity against third-instar larval stage of Spodoptera litura in compound-treated castor leaves assessed as total larval duration time at 5 ug/cm2 (reference value: 12.4 +/- 0.48 days)
[20] = test system: Earias vittella; assay: Insecticidal activity against pupal stage of Earias vitella assessed as pupal weight at 5 ug/cm3 administered through artificial diet containing Abelmoschus esculentus seed powder (reference value: 88.2 +/- 4.01 mg)
[21] = test system: Earias vittella; assay: Insecticidal activity against pupal stage of Earias vitella assessed as pupal mortality at 10 ug/cm3 administered through artificial diet containing Abelmoschus esculentus seed powder (reference value: 8%)
[22] = test system: Earias vittella; assay: Insecticidal activity against male adult Earias vitella assessed as adult longevity time at 10 ug/cm3 administered through artificial diet containing Abelmoschus esculentus seed powder (reference value: 8.2 +/- 0.4 days)
[23] = test system: Earias vittella; assay: Insecticidal activity against pupal stage of Earias vitella assessed as pupal weight at 10 ug/cm3 administered through artificial diet containing Abelmoschus esculentus seed powder (reference value: 88.2 +/- 4.01 mg)
[24] = test system: Earias vittella; assay: Insecticidal activity against adult Earias vitella assessed as adult emergence at 5 ug/cm3 administered through artificial diet containing Abelmoschus esculentus seed powder (reference value: 88%)
[25] = test system: Spodoptera litura; assay: Insecticidal activity against pupal stage of Spodoptera litura in compound-treated castor leaves assessed as pupal weight at 5 ug/cm2 (reference value: 302.4 +/- 5.9 mg)
[26] = test system: Spodoptera litura; assay: Insecticidal activity against third-instar larval stage of Spodoptera litura in compound-treated castor leaves assessed as larval mortality at 5 ug/cm2 relative to control
[27] = test system: Earias vittella; assay: Antifeedant activity against third-instar larval stage of Earias vitella assessed as decrease in diet consumption at 10 ug/cm3 administered through artificial diet containing Abelmoschus esculentus seed powder after 24 hr relative to acetone-treated control; set-up: scale not given: the % may be the effect or the level left
Method in brief: (§2)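 Artificial diet was modified Klein medium with bhendi (Abelmoschus esculentus) seed powder in place of alfalfa. Compound in acetone was mixed into bhendi meal 12 h before diet preparation so the solvent evaporated. One 3 g diet cube was given to five freshly molted third-instar larvae in a muslin-covered container. After 24 h the cubes were weighed. %AF = 100 − (treated/control)×100.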

[28] = test system: Earias vittella; assay: Insecticidal activity against female adult Earias vitella assessed as adult longevity time at 10 ug/cm3 administered through artificial diet containing Abelmoschus esculentus seed powder (reference value: 8.6 +/- 0.48 days)
[29] = test system: Spodoptera litura; assay: Insecticidal activity against pupal stage of Spodoptera litura in compound-treated castor leaves assessed as pupal mortality at 10 ug/cm2 relative to control
[30] = test system: Earias vittella; assay: Insecticidal activity against adult Earias vitella assessed as adult deformity at 5 ug/cm3 administered through artificial diet containing Abelmoschus esculentus seed powder (reference value: 4%)
[31] = test system: Spodoptera litura; assay: Insecticidal activity against third-instar larval stage of Spodoptera litura in compound-treated castor leaves assessed as total larval duration time at 10 ug/cm2 (reference value: 12.4 +/- 0.48 days)
[32] = test system: Earias vittella; assay: Antifeedant activity against third-instar larval stage of Earias vitella assessed as decrease in diet consumption at 5 ug/cm3 administered through artificial diet containing Abelmoschus esculentus seed powder after 24 hr relative to acetone-treated control; set-up: scale not given: the % may be the effect or the level left; method in brief: as §2
[33] = test system: Spodoptera litura; assay: Insecticidal activity against female adult Spodoptera litura in compound-treated castor leaves assessed as adult longevity time at 10 ug/cm2 (reference value: 10 +/- 0.63 days)
[34] = test system: Spodoptera litura; assay: Insecticidal activity against third-instar larval stage of Spodoptera litura in compound-treated castor leaves assessed as larval mortality at 10 ug/cm2 relative to control
[35] = test system: Spodoptera litura; assay: Antifeedant activity against third-instar larval stage of Spodoptera litura in compound-treated castor leaves assessed as decrease in diet consumption at 5 ug/cm2 after 24 hr by no-choice leaf disk assay relative to acetone-treated control; set-up: scale not given: the % may be the effect or the level left; method in brief: as §1
[36] = test system: Spodoptera litura; assay: Insecticidal activity against male adult Spodoptera litura in compound-treated castor leaves assessed as adult longevity time at 5 ug/cm2 (reference value: 9.4 +/- 0.48 days)
[37] = test system: Earias vittella; assay: Insecticidal activity against male adult Earias vitella assessed as adult longevity time at 5 ug/cm3 administered through artificial diet containing Abelmoschus esculentus seed powder (reference value: 8.2 +/- 0.4 days)
[38] = test system: Earias vittella; assay: Insecticidal activity against adult Earias vitella assessed as adult emergence at 10 ug/cm3 administered through artificial diet containing Abelmoschus esculentus seed powder (reference value: 88%)
[39] = test system: Earias vittella; assay: Insecticidal activity against pupal stage of Earias vitella assessed as pupal duration time at 10 ug/cm3 administered through artificial diet containing Abelmoschus esculentus seed powder (reference value: 6.4 +/- 0.21 days)
[40] = test system: Spodoptera litura; assay: Insecticidal activity against male adult Spodoptera litura in compound-treated castor leaves assessed as adult longevity time at 10 ug/cm2 (reference value: 9.4 +/- 0.48 days)
[41] = test system: Spodoptera littoralis; assay: Antifeedant activity against Spodoptera littoralis assessed as decrease in diet consumption at 50 ppm after 2 hr by leaf disk assay relative to control; set-up: scale not given: the % may be the effect or the level left

CC(=O)OC[C@@]12[C@@H](OC(C)=O)C[C@@H](C)[C@](C)([C@@H]3C[C@H]4C=CO[C@H]4O3)[C@H]1C[C@@H](O)[C@H](OC(=O)C(C)(C)OC(C)=O)[C@]21CO1 [CLERODENDRIN C]
mortality [1]: 4% | mortality at 5 µg/cm2 [2]: 20.2% | Time [3]: 10 days | Activity [4]: 282.2 mg | Time [5]: 10.6 days | Time [6]: 8.2 days | Activity [7]: 8% | Time [8]: 8.4 days | Time [9]: 8.9 days | Activity [10]: 69.6% | Activity [11]: 8% | Time [12]: 7.2 days | Activity [13]: 65% | Activity [14]: 76% | Activity [15]: 4% | mortality [16]: 8% | Time [17]: 7.6 days | mortality [18]: 20% | Time [19]: 12.5 days | Activity [20]: 69 mg | mortality [21]: 22.5% | Time [22]: 6.8 days | Activity [23]: 66.2 mg | Activity [24]: 76% | Activity [25]: 289.8 mg | mortality at 5 µg/cm2 [26]: 12.5% | Activity [27]: 41.54% | Time [28]: 7.2 days | mortality at 10 µg/cm2 [29]: 22.7% | Activity [30]: 4% | Time [31]: 12.5 days | Activity [32]: 31% | Time [33]: 8.2 days | mortality at 10 µg/cm2 [34]: 14% | Activity [35]: 56% | Time [36]: 9.2 days | Time [37]: 7 days | Activity [38]: 70.5% | Time [39]: 7.8 days | Time [40]: 8.5 days

CC(=O)OC[C@@]12[C@@H](OC(C)=O)C[C@@H](C)[C@](C)([C@@H]3C[C@H]4C=CO[C@H]4O3)[C@H]1CCC[C@]21CO1 [CLERODIN]
mortality [1]: 4% | mortality at 5 µg/cm2 [2]: 27% | Time [3]: 10.9 days | Activity [4]: 250.2 mg | Time [5]: 11.6 days | Time [6]: 9.9 days | Activity [7]: 9.6% | Time [8]: 9.4 days | Time [9]: 8 days | Activity [10]: 63.2% | Activity [11]: 8% | Time [12]: 7.2 days | Activity [13]: 80% | Activity [14]: 64% | Activity [15]: 8% | Activity [41]: 100% | mortality [16]: 8% | Time [17]: 6.8 days | mortality [18]: 28.5% | Time [19]: 14.3 days | Activity [20]: 60.4 mg | mortality [21]: 32% | Time [22]: 6.4 days | Activity [23]: 58 mg | Activity [24]: 68.6% | Activity [25]: 270.2 mg | mortality at 5 µg/cm2 [26]: 24.5% | Activity [27]: 72.13% | Time [28]: 6.6 days | mortality at 10 µg/cm2 [29]: 27% | Activity [30]: 4% | Time [31]: 14.8 days | Activity [32]: 62.87% | Time [33]: 7 days | mortality at 10 µg/cm2 [34]: 35.2% | Activity [35]: 72% | Time [36]: 8.4 days | Time [37]: 6.6 days | Activity [38]: 60% | Time [39]: 8 days | Time [40]: 8 days
